According to ChEMBL document CHEMBL4825779, “Sulfur Analogues of Tyrosine in the Development of Triazene Hybrid Compounds: A New Strategy against Melanoma” (ACS Med Chem Lett, 2021):

T1: Tyrosinase (Agaricus bisporus, UniProt O42713)
T1 sequence (O42713 whole entry): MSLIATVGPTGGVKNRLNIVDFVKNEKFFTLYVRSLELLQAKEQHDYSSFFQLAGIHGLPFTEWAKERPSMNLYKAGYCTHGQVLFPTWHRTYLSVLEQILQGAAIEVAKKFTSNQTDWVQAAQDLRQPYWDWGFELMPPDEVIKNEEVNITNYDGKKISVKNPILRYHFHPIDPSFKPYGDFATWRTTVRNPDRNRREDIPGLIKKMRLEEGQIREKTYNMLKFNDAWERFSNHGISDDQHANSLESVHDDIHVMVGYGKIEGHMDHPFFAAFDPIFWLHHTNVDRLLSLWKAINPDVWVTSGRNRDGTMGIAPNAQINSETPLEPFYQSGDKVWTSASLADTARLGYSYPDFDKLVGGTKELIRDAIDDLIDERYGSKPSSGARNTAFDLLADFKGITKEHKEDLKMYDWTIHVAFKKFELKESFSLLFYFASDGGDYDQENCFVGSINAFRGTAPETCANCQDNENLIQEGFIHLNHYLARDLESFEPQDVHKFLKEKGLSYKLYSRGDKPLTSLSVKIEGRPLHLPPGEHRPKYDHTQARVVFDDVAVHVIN


Key:
[1] = Cytotoxicity against human MNT-1 cells assessed as reduction in cell viability incubated for 72 hrs by MTS assay; type: functional, cell-based; settings: MNT-1, 72 h
Outline: (§1)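 Cell lines: MNT-1 and A375 (human melanoma), B16F10 (murine melanoma) and HaCaT (human keratinocytes). Compounds incubated with cells for 72 h; IC50 reported in μM.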

[2] = tested on: B16-F10; assay: Cytotoxicity against mouse B16-F10 cells assessed as reduction in cell viability incubated for 72 hrs by MTS assay; type: functional, cell-based; settings: B16-F10, 72 h; outline: as §1
[3] = tested on: HaCaT; assay: Cytotoxicity against human HaCaT cells assessed as reduction in cell viability incubated for 72 hrs by MTS assay; type: cell-based; outline: as §1
[4] = 1-Octanol/phosphate buffer apparent partition coefficient, logP of the compound measured after 30 mins by HPLC analysis; type: physicochemical
[5] = Half life of the compound in PBS buffer at pH 7.4 by HPLC analysis; type: physicochemical
Outline: (§2)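 Stability run at 37 °C in PBS pH 7.4 or 80% human plasma. HPLC followed loss of parent and appearance of hydrolysis products over at least 3 half-lives. Decay fitted pseudo-first-order: kobs taken as the slope of ln(concentration) vs time, and t1/2 calculated from kobs.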

[6] = Half life in 80% human plasma by HPLC analysis; type: ADME, cell-free; outline: as §2
[7] = molecular target: T1, Tyrosinase; assay: Substrate activity at mushroom tyrosinase assessed as half-life of the compound by HPLC analysis; type: ADME
Outline: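 Incubated with mushroom tyrosinase at 100 units/mL. Reaction followed by HPLC to derive substrate half-life (min).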

[8] = tested on: A-375; assay: Cytotoxicity against human A-375 cells assessed as reduction in cell viability incubated for 72 hrs by MTS assay; type: functional, cell-based; settings: A-375, 72 h; outline: as §1
[9] = Haemolytic activity against human erythrocytes at 0.2 to 400 uM after 1 hr; type: ADME, cell-based, Erythrocyte; settings: dose 0.2-400 µM, read-out: Activity
Outline: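 Human red blood cells exposed to compound at 0.2 to 400 μM for 1 h at 37 °C. Read-out: percentage hemolysis.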

[10] = Toxicity in BALB/c mouse assessed as liver tissue index at 12 mg/kg, iv administered 3 times for 1 week and measured at 2 days post-last injection (reference value: 22 +/-1); type: organism-based; settings: in vivo, 216 h, time 9 day
[11] = Toxicity in BALB/c mouse assessed as spleen tissue index at 12 mg/kg, iv administered 3 times for 1 week and measured at 2 days post-last injection (reference value: 6 +/-1); type: organism-based; settings: in vivo, 216 h, time 9 day
[12] = Toxicity in BALB/c mouse assessed as kidney tissue index at 12 mg/kg, iv administered 3 times for 1 week and measured at 2 days post-last injection (reference value: 13 +/-1); type: organism-based; settings: in vivo, 216 h, time 9 day
[13] = Toxicity in BALB/c mouse assessed as lung tissue index at 12 mg/kg, iv administered 3 times for 1 week and measured at 2 days post-last injection (reference value: 8 +/-1); type: organism-based; settings: in vivo, 216 h, time 9 day
[14] = Toxicity in BALB/c mouse assessed as heart tissue index at 12 mg/kg, iv administered 3 times for 1 week and measured at 2 days post-last injection (reference value: 7 +/-1); type: organism-based; settings: in vivo, 216 h, time 9 day
[15] = Selectivity index, ratio of IC50 for human HaCaT cells to IC50 for human MNT-1 cells by MTS assay
[16] = Selectivity index, ratio of IC50 for human HaCaT cells to IC50 for mouse B16-F10 cells by MTS assay; type: toxicity; settings: HaCaT cells and B16-F10 cells, read-out: Ratio IC50
Outline: (§3)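 Human HaCaT keratinocytes and the melanoma line (human A375 or murine B16F10) were each incubated with compound for 72 h, and IC50 was determined in each line. Selectivity index is HaCaT IC50 divided by melanoma-line IC50.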

[17] = Hepatotoxicity in BALB/c mouse assessed as gamma-GT level in plasma at 12 mg/kg, iv administered 3 times for 1 week and measured at 2 days post-last injection (reference value: 47 +/-9 U/L); type: toxicity, organism-based; settings: in vivo, 216 h, time 9 day
Outline: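 BALB/c mice dosed intravenously at 12 mg/kg, 3 times per week for 1 week. Vehicle: PBS plus Cremophor (5% p/v); controls received vehicle only. Behaviour checked daily. Animals killed 2 days after the last injection; blood collected for γ-GT, and organs weighed for tissue index.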

[18] = Selectivity index, ratio of IC50 for human HaCaT cells to IC50 for human cells by MTS assay
[19] = Selectivity index, ratio of IC50 for human HaCaT cells to IC50 for human A-375 cells by MTS assay; outline: as §3
[20] = molecular target: T1, Tyrosinase; assay: Drug metabolism assessed as mushroom tyrosinase-mediated drug oxidation by measuring dihydroxylated metabolite formation with m/z 344 by mass spectrometry; type: ADME
[21] = Hepatotoxicity in rat liver microsomes assessed as GSH depletion measured after 180 mins by Ellman's method; type: toxicity, Microsome; settings: 3 h
[22] = Drug metabolism in rat liver microsomes assessed as CYP450-mediated o-quinone formation measured after 3 hrs by HPLC analysis; type: ADME, Microsome
[23] = molecular target: T1, Tyrosinase; assay: Drug metabolism assessed as mushroom tyrosinase-mediated drug oxidation by measuring dihydroxylated metabolite formation with m/z 408 by mass spectrometry; type: ADME
[24] = molecular target: T1, Tyrosinase; assay: Drug metabolism assessed as mushroom tyrosinase-mediated drug oxidation by measuring dihydroxylated metabolite formation with m/z 410 by mass spectrometry; type: ADME
[25] = molecular target: T1, Tyrosinase; assay: Drug metabolism assessed as mushroom tyrosinase-mediated drug oxidation by measuring compound 18c formation measured after 0.5 to 4 mins by HPLC analysis; type: ADME; settings: time 0.5-4 min
[26] = molecular target: T1, Tyrosinase; assay: Drug metabolism assessed as mushroom tyrosinase-mediated drug oxidation by measuring 3-(4-cyanophenyl)-N-(2-(3,4-dioxocyclohexa-1,5-dienylthio)ethyl)-1-methyltriaz-2-ene-1-carboxamide formation measured after 2 hrs by HPLC analysis; type: ADME
[27] = substrate: CCOC(=O)c1ccc(/N=N/N(C)C(=O)NCCSc2ccc(O)cc2)cc1; assay: (§4) Substrate activity at mushroom tyrosinase assessed as Km by Michaelis-Menten based analysis; type: ADME, Agaricus bisporus
[28] = substrate: CN(/N=N/c1ccc(C#N)cc1)C(=O)NCCSc1ccc(O)cc1; assay: as §4; type: ADME, Agaricus bisporus
[29] = substrate: Cc1ccc(/N=N/N(C)C(=O)NCCSc2ccc(O)cc2)cc1; assay: as §4; type: ADME, Agaricus bisporus

| Molecule | IC50 [1] [µM] | IC50 [2] [µM] | IC50 [3] [µM] | half-life [5] [h] | half-life [6] [h] | half-life [7] [min] | IC50 [8] [µM] | Ratio IC50 [15] | selectivity ratio [16] | Ratio IC50 [19] | further results |
| --- | --- | --- | --- | --- | --- | --- | --- | --- | --- | --- | --- |
| CN/N=N/c1ccc(Br)cc1 | > 60 | > 60 | > 60 |  |  |  |  |  |  |  |  |
| CCOC(=O)c1ccc(/N=N/N(C)C(=O)NCCSc2ccc(O)cc2)cc1 | 49.4 | 51 | > 100 | > 240 | 30.5 | 3.7 | 43.8 | 2 | 2 |  | logD at 0.5 h [4]: 4.08; hemolysis at 1 h, up to 400 µM [9]: < 1%; Activity_index [10]: 22; Activity_index [11]: 6; Activity_index [12]: 13; Activity_index [13]: 8; Activity_index [14]: 7; Activity [17]: 57 U/L; Ratio IC50 [18]: 2 |
| CN(/N=N/c1ccc(Cl)cc1)C(=O)CCSc1ccc(O)cc1 |  | > 75 | > 75 |  |  |  | > 75 | 2 | 2 | 2 |  |
| CN(/N=N/c1ccc(C#N)cc1)C(=O)CCSc1ccc(O)cc1 | > 75 | > 75 |  | 86.4 | 2.99 |  | > 75 | 2 | 2 | 2 |  |
| Cc1ccc(/N=N/N(C)C(=O)NCCSc2ccc(O)cc2)cc1 | 74.1 | 78.3 | > 130 | > 240 | 88.5 | 1.9 |  | 2 | 2 |  | logD at 0.5 h [4]: 4.21; Ratio IC50 [18]: 2 |
| Cc1ccc(/N=N/N(C)C(=O)CCSc2ccc(O)cc2)cc1 |  | > 75 | 45.8 | 101 | 8.7 | 2.3 | 47 | 2 | 2 | <1 | Drug metabolism [20]: Metabolite_Detected |
| CCOC(=O)c1ccc(/N=N/NC)cc1 | > 60 | > 60 | > 60 |  |  |  |  |  |  |  |  |
| NCCSc1ccc(O)cc1 | 42.8 | > 75 | > 125 |  |  |  |  | >=3 |  |  |  |
| Cn1nnc2c(C(N)=O)ncn2c1=O [TEMOZOLOMIDE] | > 75 | > 75 | > 75 |  |  |  | > 75 |  |  |  |  |
| CC(=O)c1ccc(/N=N/N(C)C(=O)NCCSc2ccc(O)cc2)cc1 | > 75 | > 75 | > 150 | > 240 | 61.6 | 1 |  | 2 | 2 |  | logD at 0.5 h [4]: 3.44; Ratio IC50 [18]: 2 |
| CCOC(=O)c1ccc(/N=N/N(C)C(=O)CCSc2ccc(O)cc2)cc1 | > 75 | > 75 |  | 130 | 6.57 |  | 61 | 2 | 2 | 2 |  |
| CN=NNc1ccc(C#N)cc1 | > 60 | > 60 | > 60 |  |  |  |  |  |  |  |  |
| CN(/N=N/c1ccc(Br)cc1)C(=O)NCCSc1ccc(O)cc1 | > 75 | > 75 | > 150 | > 240 | 105 | 0.5 |  | 2 | 2 |  | logD at 0.5 h [4]: 3.95; Activity [21]: Non-Toxic; Drug metabolism [22]: Metabolite_Notdetected; Ratio IC50 [18]: 2 |
| CC(=O)c1ccc(/N=N/N(C)C(=O)CCSc2ccc(O)cc2)cc1 | > 75 | > 75 |  | 139 | 4.9 |  | > 75 | 2 | 2 | 2 |  |
| CN(/N=N/c1ccc(Br)cc1)C(=O)CCSc1ccc(O)cc1 | > 75 | > 75 |  | 106 | 8.3 | 2.1 | 55 | 2 | 2 | 2 | Drug metabolism [23]: Metabolite_Detected; Drug metabolism [24]: Metabolite_Detected |
| CN(/N=N/c1ccc(C#N)cc1)C(=O)NCCSc1ccc(O)cc1 | > 75 | > 75 | > 150 | > 240 | 74 | 0.5 |  | 2 | 2 |  | logD at 0.5 h [4]: 3.49; Drug metabolism [25]: Metabolite_Detected; Drug metabolism [26]: Metabolite_Notdetected; Ratio IC50 [18]: 2 |
| CN=NNc1ccc(C(C)=O)cc1 | > 75 | > 75 | > 130 |  |  |  |  |  |  |  |  |
| Tyrosinase (Agaricus bisporus) (protein) MSLIATVGPTGGVKNRLNIVDFVKNEKFFTLYVRSLELLQAKEQHDYSSFFQLAGIHGLPFTEWAKERPSMNLYKAGYCTHGQVLFPTWHRTYLSVLEQILQGAAIEVAKKFTSNQTDWVQAAQDLRQPYWDWGFELMPPDEVIKNEEVNITNYDGKKISVKNPILRYHFHPIDPSFKPYGDFATWRTTVRNPDRNRREDIPGLIKKMRLEEGQIREKTYNMLKFNDAWERFSNHGISDDQHANSLESVHDDIHVMVGYGKIEGHMDHPFFAAFDPIFWLHHTNVDRLLSLWKAINPDVWVTSGRNRDGTMGIAPNAQINSETPLEPFYQSGDKVWTSASLADTARLGYSYPDFDKLVGGTKELIRDAIDDLIDERYGSKPSSGARNTAFDLLADFKGITKEHKEDLKMYDWTIHVAFKKFELKESFSLLFYFASDGGDYDQENCFVGSINAFRGTAPETCANCQDNENLIQEGFIHLNHYLARDLESFEPQDVHKFLKEKGLSYKLYSRGDKPLTSLSVKIEGRPLHLPPGEHRPKYDHTQARVVFDDVAVHVIN |  |  |  |  |  |  |  |  |  |  | Km [27]: 64 µM; Km [28]: 64 µM; Km [29]: 64 µM |
